Assay results from ChEMBL document CHEMBL1221186, “Enhancement of capillary leakage and restoration of lymphocyte egress by a chiral S1P1 antagonist in vivo” (Nat Chem Biol, 2006).
Values belong to the compound of their own block, whether it stands above or below them. Active and inactive are the calls of the source. The rule behind the calls is not given here.

How the values were obtained:
Mus musculus [1] = test: Toxicity in ip dosed C57BL1/6J mouse assessed as effect on lymphocyte number at 10 mg/kg, ip; type: organism-based; design: dose 10 mg/kg, route intraperitoneal; conditions: in vivo
In short: (§1)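 C57BL6 mice were given antagonist i.p. (10 mg/kg, or 3 mg/kg where stated) at the time of oral SEW2871 (up to 20 mg/kg) or vehicle. At 5 h, EDTA blood was taken for full blood counts and differential counts on a veterinary autoanalyzer calibrated for mouse. Blood lymphocyte data pooled n=12 per group; Student's t-test.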

[2] = biological target: T1, Sphingosine 1-phosphate receptor 1 (Homo sapiens, UniProt P21453); test: Antagonist activity at human S1P1 receptor expressed in CHO cells assessed as inhibition of S1P-induced [35S]GTPgamma binding; type: functional, cell-based
In short: (§2)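 Membranes from CHO cells stably expressing human S1P1. [35S]GTPγS binding with serial dilutions of S1P or SEW2871 added (1–10 µg protein per well), with or without 30 min antagonist preincubation. Binding was normalized to the percentage induced by maximal S1P. Ki derived from the agonist EC50 shift.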

[3] = biological target: T1, Sphingosine 1-phosphate receptor 1; test: Antagonist activity at human S1P1 receptor expressed in CHO cells assessed as inhibition of SEW2871-induced [35S]GTPgamma binding; type: functional, cell-based; in short: as §2
[4] = biological target: Sphingosine 1-phosphate receptor 2 (Homo sapiens) (UniProt O95136); test: Antagonist activity at human S1P2 receptor expressed in CHO cells assessed as inhibition of S1P-induced [35S]GTPgamma binding at 10 uM; type: functional, cell-based
In short: (§3)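 Membranes from CHO cells expressing human S1P2, S1P3 or S1P5. [35S]GTPγS binding with serial dilutions of S1P added to membranes (1–10 µg protein per well), with or without 30 min preincubation. Antagonist concentrations were as previously described.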

[5] = biological target: Sphingosine 1-phosphate receptor 3 (Homo sapiens) (UniProt Q99500); test: Antagonist activity at human S1P3 receptor expressed in CHO cells assessed as inhibition of S1P-induced [35S]GTPgamma binding at 10 uM; type: functional, cell-based; in short: as §3
[6] = biological target: Sphingosine 1-phosphate receptor 5 (Homo sapiens) (UniProt Q9H228); test: Antagonist activity at human S1P5 receptor expressed in CHO cells assessed as inhibition of S1P-induced [35S]GTPgamma binding at 10 uM; type: functional, cell-based; in short: as §3
[7] = biological target: Sphingosine 1-phosphate receptor 2 (Homo sapiens) (UniProt O95136); test: Agonist activity at human S1P2 receptor expressed in CHO cells assessed as stimulation of [35S]GTPgamma binding at 10 uM; type: functional, cell-based; in short: as §3
[8] = biological target: Sphingosine 1-phosphate receptor 3 (Homo sapiens) (UniProt Q99500); test: Agonist activity at human S1P3 receptor expressed in CHO cells assessed as stimulation of [35S]GTPgamma binding at 10 uM; type: functional, cell-based; in short: as §3
[9] = biological target: Sphingosine 1-phosphate receptor 5 (Homo sapiens) (UniProt Q9H228); test: Agonist activity at human S1P5 receptor expressed in CHO cells assessed as stimulation of [35S]GTPgamma binding at 10 uM; type: functional, cell-based; in short: as §3
[10] = biological target: T1, Sphingosine 1-phosphate receptor 1; test: Inhibition of GFP-tagged human S1P1 receptor internalization expressed in HEK293 cells at 10 uM by fluorimetric assay; type: cell-based
[11] = biological target: T1, Sphingosine 1-phosphate receptor 1; test: Antagonist activity at human S1P1 receptor expressed in CHO cells assessed as inhibition of SEW2871-induced ERK1/2 phosphorylation at 10 uM by Western blot; type: functional, cell-based
In short: (§4)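 CHO cells stably expressing human S1P1 or S1P3 were grown to 50% confluence and serum-starved for 16 h. Cells were preincubated 1 h with antagonist at 10 µM, then stimulated 5 min with S1P or SEW2871 in serum-free medium with 0.1% fatty-acid-free BSA. Western blots of lysates gave phospho-ERK1/2 and phospho-Akt band intensities normalized to total ERK1/2 or Akt. n≥3.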

[12] = biological target: T1, Sphingosine 1-phosphate receptor 1; test: Antagonist activity at human S1P1 receptor expressed in CHO cells assessed as inhibition of SEW2871-induced Akt phosphorylation at 10 uM by Western blot; type: functional, cell-based; in short: as §4
[13] = biological target: T1, Sphingosine 1-phosphate receptor 1; test: Antagonist activity at human S1P1 receptor expressed in CHO cells assessed as inhibition of S1P-induced ERK1/2 phosphorylation at 10 uM by Western blot; type: functional, cell-based; in short: as §4
[14] = biological target: T1, Sphingosine 1-phosphate receptor 1; test: Antagonist activity at human S1P1 receptor expressed in CHO cells assessed as inhibition of S1P-induced Akt phosphorylation at 10 uM by Western blot; type: functional, cell-based; in short: as §4
[15] = biological target: Sphingosine 1-phosphate receptor 3 (Homo sapiens) (UniProt Q99500); test: Antagonist activity at human S1P3 receptor expressed in CHO cells assessed as inhibition of S1P-induced ERK1/2 phosphorylation at 10 uM by Western blot; type: functional, cell-based; in short: as §4
[16] = biological target: Sphingosine 1-phosphate receptor 3 (Homo sapiens) (UniProt Q99500); test: Antagonist activity at human S1P3 receptor expressed in CHO cells assessed as inhibition of S1P-induced Akt phosphorylation at 10 uM by Western blot; type: functional, cell-based; in short: as §4
[17] = Plasma concentration in mouse at 10 mg/kg, ip after 5 hrs; type: ADME, organism-based; design: dose 10 mg/kg, route intraperitoneal
In short: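 Plasma concentration measured by LC-MS in mice 5 h after i.p. injection of 10 mg/kg.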

[18] = Volume of distribution at steady state in cannulated rat at 1 mg/kg, iv by LC-MS method; type: ADME, organism-based; design: dose 1 mg/kg, route intravenous; conditions: in vivo, read-out: Vdss
In short: (§5)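 Cannulated rats (n=3) were given 1 mg/kg i.v. Plasma levels were followed by LC-MS to derive half-life, steady-state volume of distribution and plasma clearance.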

[19] = Half life in cannulated rat at 1 mg/kg, iv by LC-MS method; type: ADME, organism-based; design: dose 1 mg/kg, route intravenous; conditions: in vivo; in short: as §5
[20] = Plasma clearance in cannulated rat at 1 mg/kg, iv by LC-MS method; type: ADME, organism-based; design: dose 1 mg/kg, route intravenous; in short: as §5
Mus musculus [21] = species on record: Mus musculus; test: Inhibition of SEW2871-induced protection against VEGF-induced capillary leakage in Balb/cByJ mouse assessed as skin leakage of Evans blue dye from plasma into interstitial spaces by Miles assay; type: functional, organism-based; conditions: Skin of body
In short: (§6)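 Male Balb/cByJ mice (30 g) got i.p. vehicle (10 mM Na2CO3, 2% β-hydroxypropyl-cyclodextran) or antagonist 10 mg/kg, then oral SEW2871 20 mg/kg or vehicle. At 4.5 h, 0.5% Evans blue was given i.v. Intradermal murine VEGF165 (100 ng) or PBS/0.1% BSA was injected in triplicate. After 30 min, skin biopsies were extracted in formamide at 58 °C and read at 565 nm (VEGF minus BSA). ANOVA/Bonferroni.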

Mus musculus [22] = species on record: Mus musculus; test: Potentiation of VEGF-induced capillary leakage in Balb/cByJ mouse assessed as skin leakage of Evans blue dye from plasma into interstitial spaces Miles assay; type: functional, organism-based; conditions: Skin of body; in short: as §6
Mus musculus [23] = test: Toxicity in ip dosed C57BL1/6J mouse assessed as induction of spontaneous pulmonary edema by Evan blue dye leakage assay; type: organism-based; conditions: in vivo
Mus musculus [24] = test: Toxicity in ip dosed C57BL1/6J mouse assessed as effect on percentage of lymphocyte within total WBCs counts in peripheral blood at 10 mg/kg, ip; type: organism-based; design: dose 10 mg/kg, route intraperitoneal; conditions: in vivo; in short: as §1
Mus musculus [25] = test: Inhibition of SEW2871-induced lymphocyte egress in C57BL1/6J mouse assessed as blood lymphocyte sequestration at 10 to 20 mg/kg, ip; type: functional, organism-based; in short: as §1
Mus musculus [26] = test: Inhibition of SEW2871-induced lymphocyte maturation in C57BL1/6J mouse assessed as medullary thymocyte phenotypic maturation at 10 to 20 mg/kg, ip; type: functional, organism-based
In short: (§7)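 Mice received oral SEW2871 (20 mg/kg) with or without i.p. antagonist (10 mg/kg). Thymi were removed at 5 h and CD69 on single-positive CD4+ thymocytes was measured by flow cytometry. n=3.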

Mus musculus [27] = test: Inhibition of SEW2871-induced lymphopenia in C57BL1/6J mouse at 3 mg/kg, ip; type: functional, organism-based; design: dose 3 mg/kg; in short: as §1
Mus musculus [28] = test: Inhibition of SEW2871-induced loss of CD69 expression in single positive CD4+ thymocytes in thymic medulla of C57BL1/6J mouse at 10 mg/kg, ip by FACS method; type: functional, organism-based; design: dose 10 mg/kg; in short: as §7
Mus musculus [29] = test: Effect on CD69 expression in single positive CD4+ thymocytes in thymic medulla of C57BL1/6J mouse at 10 mg/kg, ip by FACS method; type: organism-based; design: dose 10 mg/kg, route intraperitoneal; conditions: in vivo; in short: as §7
Mus musculus [30] = test: Inhibition of SEW2871-induced medullary arrest of T cells in inguinal lymph nodes of BALB/c mouse at 10 mg/kg, iv by FITC-conjugated dextran staining based In vivo two-photon imaging method; type: functional, organism-based; design: dose 10 mg/kg; conditions: T-cell
In short: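 Adoptively transferred CFSE-labelled CD4+ T cells in BALB/c mice. Mice were dosed orally with SEW2871 (10 mg/kg), and the inguinal lymph node was imaged by intravital two-photon microscopy 4–6 h later. Medullary sinus labelled with footpad rhodamine-dextran. Antagonist 10 mg/kg given i.v. during imaging; instantaneous T-cell velocities tracked in medulla and cortex.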

T1 sequence (P21453 whole entry): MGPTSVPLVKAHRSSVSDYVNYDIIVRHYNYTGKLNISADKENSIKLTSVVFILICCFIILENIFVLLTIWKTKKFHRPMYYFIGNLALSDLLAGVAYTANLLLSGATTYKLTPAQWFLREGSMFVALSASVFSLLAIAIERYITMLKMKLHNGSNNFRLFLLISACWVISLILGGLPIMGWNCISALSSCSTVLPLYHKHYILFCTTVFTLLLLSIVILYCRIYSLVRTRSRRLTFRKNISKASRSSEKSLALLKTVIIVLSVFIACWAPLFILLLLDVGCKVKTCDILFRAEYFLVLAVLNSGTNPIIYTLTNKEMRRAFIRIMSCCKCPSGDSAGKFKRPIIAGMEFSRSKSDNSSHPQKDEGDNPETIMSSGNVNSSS
Sequence of Sphingosine 1-phosphate receptor 3 (Homo sapiens) (Q99500 whole entry): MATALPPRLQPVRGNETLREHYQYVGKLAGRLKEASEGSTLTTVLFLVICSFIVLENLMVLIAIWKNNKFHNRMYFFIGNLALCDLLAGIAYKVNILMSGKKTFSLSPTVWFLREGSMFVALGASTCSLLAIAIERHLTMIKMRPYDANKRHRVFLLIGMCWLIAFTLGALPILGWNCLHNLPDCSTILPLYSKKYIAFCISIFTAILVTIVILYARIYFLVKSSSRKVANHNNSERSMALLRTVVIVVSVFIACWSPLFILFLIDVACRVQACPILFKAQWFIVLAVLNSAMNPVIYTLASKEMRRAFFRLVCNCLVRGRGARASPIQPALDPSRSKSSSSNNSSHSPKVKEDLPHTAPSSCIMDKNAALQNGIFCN
Sequence of Sphingosine 1-phosphate receptor 2 (Homo sapiens) (O95136 whole entry): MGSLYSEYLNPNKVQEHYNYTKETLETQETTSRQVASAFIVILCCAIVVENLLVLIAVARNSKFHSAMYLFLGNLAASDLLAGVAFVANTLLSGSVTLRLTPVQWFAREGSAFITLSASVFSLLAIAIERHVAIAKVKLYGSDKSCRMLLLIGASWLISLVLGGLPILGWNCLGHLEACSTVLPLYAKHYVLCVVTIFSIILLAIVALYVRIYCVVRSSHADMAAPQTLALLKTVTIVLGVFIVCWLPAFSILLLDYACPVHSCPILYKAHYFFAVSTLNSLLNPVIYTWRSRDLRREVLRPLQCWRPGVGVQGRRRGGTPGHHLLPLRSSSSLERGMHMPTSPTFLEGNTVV
Sequence of Sphingosine 1-phosphate receptor 5 (Homo sapiens) (Q9H228 whole entry): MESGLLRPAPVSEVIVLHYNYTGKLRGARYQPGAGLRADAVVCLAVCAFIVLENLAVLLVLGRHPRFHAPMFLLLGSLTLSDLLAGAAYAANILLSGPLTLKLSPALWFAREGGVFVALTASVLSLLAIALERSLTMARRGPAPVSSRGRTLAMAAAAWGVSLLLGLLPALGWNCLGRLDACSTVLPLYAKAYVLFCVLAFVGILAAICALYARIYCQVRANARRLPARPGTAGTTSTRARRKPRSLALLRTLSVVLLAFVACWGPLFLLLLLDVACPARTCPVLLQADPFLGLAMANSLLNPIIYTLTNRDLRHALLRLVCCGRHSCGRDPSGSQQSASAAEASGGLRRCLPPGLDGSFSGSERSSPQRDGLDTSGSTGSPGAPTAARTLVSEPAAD

Ki [2]: 0.077 µM | Ki [3]: 0.018 µM | inhibition [4]: inactive | inhibition [5]: inactive | inhibition [6]: inactive | Activity [7]: inactive | Activity [8]: inactive | Activity [9]: inactive | inhibition [10]: Active | inhibition [11]: Active | inhibition [12]: Active | inhibition [13]: > 70% | inhibition [14]: > 70% | inhibition [15]: inactive | inhibition [16]: inactive | concentration at 5 h [17]: 268 nM | Vd [18]: 0.46 L/kg | half-life [19]: 1.22 h | clearance [20]: 4.63 mL/min/kg
SMILES: CCCCCCc1cccc(NC(=O)[C@H](N)CCP(=O)(O)O)c1
Activity (Mus musculus [1]): Non-toxic | inhibition (Mus musculus [21]): Active | Activity (Mus musculus [22]): Active | Activity (Mus musculus [23]): Dose-dependent effect | Activity (Mus musculus [24]): Non-toxic | inhibition (Mus musculus [25]): Active | inhibition (Mus musculus [26]): Active | inhibition (Mus musculus [27]): Active | inhibition (Mus musculus [28]): Active | Activity (Mus musculus [29]): Non-toxic | inhibition (Mus musculus [30]): Active

Ki [2]: 4.63 µM | Ki [3]: 2.84 µM
SMILES: CCCCCCc1cccc(NC(=O)[C@@H](N)CCP(=O)(O)O)c1
inhibition (Mus musculus [21]): inactive | Activity (Mus musculus [23]): Non-toxic | inhibition (Mus musculus [25]): inactive | inhibition (Mus musculus [26]): inactive
